Screening data from PubChem.
TAAR1 antagonist – human TAAR1 antagonism; Q96RJ0; 360,000 tested, 1.5% active; CHO RD-HGA16 TAAR1, Fluo-8 calcium fluorescence, antagonist; AID 624466; inhibition, % at 3 µM;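 active means inhibition above a per-plate cutoff, the mean inhibition of test compounds on that plate plus 3 SD, cut at about 49% in these data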
Target sequence (Q96RJ0 whole entry, looked up): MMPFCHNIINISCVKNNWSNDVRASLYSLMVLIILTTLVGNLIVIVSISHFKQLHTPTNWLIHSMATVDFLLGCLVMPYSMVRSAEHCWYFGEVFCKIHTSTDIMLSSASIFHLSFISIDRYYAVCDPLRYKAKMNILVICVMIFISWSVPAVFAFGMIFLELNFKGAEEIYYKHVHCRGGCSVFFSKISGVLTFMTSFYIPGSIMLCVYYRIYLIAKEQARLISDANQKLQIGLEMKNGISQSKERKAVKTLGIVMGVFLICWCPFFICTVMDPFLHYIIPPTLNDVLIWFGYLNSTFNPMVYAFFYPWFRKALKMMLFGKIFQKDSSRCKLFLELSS
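Test system: hTAAR1-expressing CHO RD-HGA16 cells, Gα16-coupled; Probe or stimulus: EC80 β-phenethylamine stimulus; Compound dosing: single nominal final test compound concentration of 3 µM; Timing: 140 s kinetic read after compound, 140 s after agonist; Signal: Fluo-8 calcium-sensitive fluorescence; Measure: % inhibition of agonist calcium response; Controls: DMSO and EC80 PEA controls.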
CHRM1 PAM – potentiates human M1 receptor response to acetylcholine; AID 588819; activation, % at 3 µM; CHO-K1 hM1, Fluo-8 calcium fluorescence, ACh EC20; 0% = ACh EC20, 100% = maximal ACh; 360,000 tested, 0.088% active; in the data active means activation above about 19%, passing the limit was not always enough
CHRM1 agonist – activates human CHRM1 receptor. P11229. AID 588814. CHO-K1 hM1, Fluo-8 calcium fluorescence, agonist mode; 0% DMSO, 100% acetylcholine EC100. 360,000 tested, 0.33% active. activation, % at 3 µM;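 active means activation above the run's mean compound activation plus 3 SD, cut at about 16% in these data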;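 further: peak over basal fluorescence ratio within a 140 s kinetic read after compound addition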
TAAR1 ag – human TAAR1 agonism; Q96RJ0; CHO RD-HGA16 TAAR1, Fluo-8 calcium fluorescence; vehicle wells 0%, saturating PEA agonist 100%; activation, % at 3 µM; 360,000 tested, 0.99% active; AID 624467;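 active means activation above the mean activation of all test compounds in the run plus 3 SD, cut at about 38% in these data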
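Test system: RD-HGA16 (CHO) cells co-expressing Gα16 and hTAAR1; dosing: one-point dosing at 3 µM (nominal); timing: 17-24 h seeding, 75 min 37 °C dye, 30 min RT; signal: kinetic Fluo-8 calcium fluorescence; read-out basis: % activation relative to PEA EC100 response; controls: DMSO and PEA EC100; replicates: n 1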
CHRM1 antagonist – antagonists of human M1 muscarinic receptor | P11229 | inhibition, % at 3 µM | 360,000 tested, 1.3% active | CHO-K1 hM1, Fluo-8 calcium fluorescence, ACh EC80 antagonist;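 active means percent inhibition above its own plate's cutoff, namely the mean of that plate's compound wells plus 3 SD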;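 further: peak over basal fluorescence ratio during 140 s after agonist addition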
Hits are given with their value; - = inactive; . = no result given; ! = not active in a repeat. Shown are actives, neighbours in structure and some others; about 3.4% of the full set was active somewhere.

SMILES	TAAR1 antagonist	CHRM1 PAM	CHRM1 agonist	TAAR1 ag	CHRM1 antagonist
Cc1ccc(OC(=O)N(C)C[C@H]2OCc3cnnn3CCCC(=O)N([C@H](C)CO)C[C@H]2C)cc1	-	.	.	-	.
Cc1ccc(N2C(=O)NC(=O)/C(=C/c3cnc(-c4ccccc4)nc3)C2=O)cc1C	-	-	-	-	-
CN1OC[C@@H]2CN3C4(C[C@@H]21)c1ccccc1C3(c1ccccc1)c1ccccc14	-	.	.	-	.
OC(Cn1c2ccccc2c2ccccc21)C[n+]1cccc2ccccc21 (stereo not given)	-	-	-	-	63
Oc1c(Br)cc(Br)cc1CN1CCN(Cc2ccccc2)CC1	-	-	-	-	-
CC(C)c1ccc(N2C(=O)NC(=O)/C(=C\c3cnc(-c4ccccc4)nc3)C2=O)cc1	-	26	-	-	-
CCCCCn1c(N)c(C(=O)NCc2cccs2)c2nc3ccccc3nc21	-	.	.	-	.
COc1cccc(C(=O)C2CCCN(Cc3ccc4nsnc4c3)C2)c1 (stereo not given)	-	-	-	-	34
COc1cccc(C(=O)C2CCCN(Cc3ccc(F)cc3)C2)c1 (stereo not given)	-	-	-	-	-
CCCC[N+]12CCC(CC1)C(=C(c1ccccc1)c1ccccc1)C2	-	-	-	-	99
CCOP(=S)(OCC)Oc1cc(C)oc(=O)c1	-	29	-	-	-
O=C(NC1CN2CCC1CC2)c1cccc(Cl)c1 (stereo not given)	-	-	-	-	-
ClC1C(Cl)C(Cl)C(Cl)C(Cl)C1Cl (stereo not given)	-	-	47!	-	-
COc1c(C)cc(C(=O)C2CCCN(C3CCOCC3)C2)cc1C (stereo not given)	-	-	-	-	55
COC(=O)C1=C(c2ccc(Cl)c(C(F)(F)F)c2)C[C@@H]2CC[C@H]1N2C(=O)NCCCOC(C)C	.	-	-	.	-
O=C(COc1ccc(Cl)cc1)NC1CN2CCC1CC2 (stereo not given)	-	-	-	-	45
O=C(c1ccc2c(c1)OCO2)C1CCCN(CC2CCCCC2)C1 (stereo not given)	-	-	-	-	42
C[C@H]1CNCCN1c1ccc(N2CC[C@@H](O)C2)c(C#N)c1	-	.	.	-	.
S=C1CN=C(c2ccccc2)c2cc(Cl)ccc2N1	-	-	46	-	-
CC1C(=O)OC2CCN3CC4OC4(COC(=O)C(C)(O)C1(C)O)C23 (stereo not given)	-	.	.	-	.
Brc1ccc2[nH]cc(/C=N/N3CCCCC3)c2c1	-	-	32	-	-
CCC[N+]12CCC(CC1)C(=C(c1ccccc1)c1ccccc1)C2	-	-	-	-	99
C[C@](N)(CCP(=O)(O)O)C(=O)O	-	-	-	-	-
CCOP(=S)(OCC)Oc1cc(C)oc(=O)c1Cl	-	-	-	-	-
O=c1[nH]c(=S)n(Cc2ccc(F)cc2)c(O)c1/C=N/N1CCCCC1	-	-	27	-	-
SMILES	TAAR1 antagonist	CHRM1 PAM	CHRM1 agonist	TAAR1 ag	CHRM1 antagonist
C(=NN1CCCCCC1)c1c[nH]c2ccccc12	-	-	-	-	-
O=C(c1ccc2c(c1)OCO2)C1CCCN(Cc2c(F)cccc2Cl)C1 (stereo not given)	-	-	-	-	92
O=C(c1cc(F)ccc1F)C1CCCN(CCCc2ccccc2)C1 (stereo not given)	-	-	-	-	36
CC1CCCN(c2ccc(C(=O)N3CCC4(CC3)OCCO4)cc2[N+](=O)[O-])C1 (stereo not given)	-	-	-	-	-
Nc1c(C(=O)NCCCc2ccccc2)c2nc3ccccc3nc2n1Cc1cccs1	-	-	-	37	-
CCOC(=O)C1CCCN(c2ccc([N+](=O)[O-])c3nonc23)C1 (stereo not given)	71	-	298	225	70
CCN1CCN(Cc2cc(Br)cc(OC)c2O)CC1	-	-	-	-	56
CC12CCC3C(CCC4CC(=O)OCC43C)C1CCC2O (stereo not given)	-	-	-	-	-
COc1ccc(C(=O)C2CCCN(Cc3ccon3)C2)cc1OC (stereo not given)	-	-	-	-	-
O=C(Nc1ccccc1)N1Cc2cc(Br)ccc2-n2nncc2C1	-	.	.	-	.
